# ChEMBL document CHEMBL1131471, “N-[trans-2-[[2'-(acetylamino)cyclohexyl]oxy]acetyl]-L-alanyl-D-glutamic acid: a novel immunologically active carbocyclic muramyl dipeptide analogue” (1998)
# Legend:
# Mus musculus [1] = experiment: Compound was tested for its ability to enhance nonspecific resistance to expt. fungal infection in mice immunosuppressed with cyclophosphamide and infected with candida albicans at 3x100 mg/kg/day; survival increase = 0/6; format: functional
# Method in brief: (§1)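 Groups of 10 mice in a controlled room. Test substance or vehicle (distilled water) was given ip on days 1, 3 and 5. Cyclophosphamide 30 mg/kg po was given on days 2, 4 and 6. One hour after the last cyclophosphamide dose, mice were challenged with C. albicans at a level set for 70–90% mortality within 10 days in vehicle controls. Survival over 10 days was scored as (treated − CP-only survivors)/(unsuppressed control − CP-only survivors).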
# Mus musculus [2] = experiment: Compound was tested for its ability to enhance nonspecific resistance to expt. fungal infection in mice immunosuppressed with cyclophosphamide and infected with candida albicans at 3x 0.1 mg/kg/day; survival increase = 0/6; format: functional; method in brief: as §1
# Mus musculus [3] = experiment: Compound was tested for its ability to enhance nonspecific resistance to expt. fungal infection in mice immunosuppressed with cyclophosphamide and infected with candida albicans at 3x10 mg/kg/day; survival increase = 0/6; format: functional; method in brief: as §1
# Mus musculus [4] = experiment: Compound was tested for its ability to enhance nonspecific resistance to expt. fungal infection in mice immunosuppressed with cyclophosphamide and infected with candida albicans at 3x1 mg/kg/day; survival increase = 1/6; format: functional; method in brief: as §1
# Mus musculus [5] = experiment: Compound was tested for its ability to enhance nonspecific resistance to expt. fungal infection in mice immunosuppressed with cyclophosphamide and infected with candida albicans at 3x10 mg/kg/day; survival increase = 2/6; format: functional; method in brief: as §1
# Mus musculus [6] = experiment: Compound was tested for its ability to enhance nonspecific resistance to expt. fungal infection in mice immunosuppressed with cyclophosphamide and infected with candida albicans at 3x100 mg/kg/day; survival increase = 2/6; format: functional; method in brief: as §1
# Mus musculus [7] = experiment: Compound was tested for its ability to enhance nonspecific resistance to expt. fungal infection in mice immunosuppressed with cyclophosphamide and infected with candida albicans at 3x100 mg/kg/day; survival increase = 1/6; format: functional; method in brief: as §1
# Mus musculus [8] = experiment: Compound was tested for its ability to enhance nonspecific resistance to expt. fungal infection in mice immunosuppressed with cyclophosphamide and infected with candida albicans at 3x 0.1 mg/kg/day;survival increase = 0/6; format: functional; method in brief: as §1
# Mus musculus [9] = experiment: Compound was tested for its ability to enhance nonspecific resistance to expt. fungal infection in mice immunosuppressed with cyclophosphamide and infected with candida albicans at 3x1 mg/kg/day; survival increase = 0/6; format: functional; method in brief: as §1
# Mus musculus [10] = species: Mus musculus; experiment: Compound was tested for its effect on number of total spleen cells at 0.25 microg daily dose in mouse; format: functional
# Method in brief: (§2)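 Female HAN–NmRi mice (3–4 weeks) got thioglycolate ip and the dose ip in 0.5 mL on days 1–3, and spleens were taken on day 4. B cells were stained with FITC goat anti-mouse IgG. T cells were stained with rat anti-Thy-1 and then FITC goat anti-rat Ig. Cells were counted by fluorescence microscopy and reported in millions as mean ± SEM with p values.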
# Mus musculus [11] = species: Mus musculus; experiment: Compound was tested for blast transformation ability of lymphocytes, stimulated in vitro with Concanavalin A expressed as amount of [3H]-thymidine incorporated in lymphocyte DNA at 0.25 microg daily dose in mouse; format: functional
# Method in brief: (§3)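 Female HAN–NmRi mice (3–4 weeks, 17–20 g) got 1 mL thioglycolate ip, then the dose in 0.5 mL ip one hour later, repeated on days 2 and 3. On day 4, spleen lymphocytes were taken at 1 × 10^6/mL in RPMI 1640 with 10% FCS and stimulated with Con A at 16, 8 or 4 μg/mL for 2 days at 37 °C, 5% CO2. [3H]thymidine was then added for 16 h and counted by β-counter. Results are cpm, n = 5.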
# Mus musculus [12] = species: Mus musculus; experiment: Compound was tested for its effect on number of T cells at 25 microg daily dose in mouse; format: functional, T-cell; method in brief: as §2
# Mus musculus [13] = species: Mus musculus; experiment: Compound was tested for immunomodulatory effect on macrophage activation without costimulation with PMA measured as UV absorption difference with test sample at 0.25 microg daily dose and blank/mg of cell protein in mouse; format: functional
# Method in brief: (§4)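 Female HAN–NmRi mice got thioglycolate ip plus the dose ip (0.5 mL) daily for 3 days and were killed on day 4. Peritoneal cells were washed out, erythrocytes lysed hypo-osmotically, and cells plated at 1.5 × 10^6/mL. They adhered for 2 h and nonadherent cells were rinsed off. Macrophages were given 160 μM ferricytochrome c in HBSS, with or without 200 nM PMA; the blank added 340 U/mL SOD. After 90 min at 37 °C, absorbance was read at […].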
# Mus musculus [14] = species: Mus musculus; experiment: Compound was tested for immunomodulatory effect on macrophage activation with costimulation with PMA measured as UV absorption difference with test sample at 2.5 microg daily dose and blank/mg of cell protein in mouse; format: functional; method in brief: as §4
# Mus musculus [15] = species: Mus musculus; experiment: Compound was tested for blast transformation ability of lymphocytes, stimulated in vitro with Concanavalin A expressed as amount of [3H]thymidine incorporated in lymphocyte DNA at 25 microg daily dose in mouse; format: functional; method in brief: as §3
# Mus musculus [16] = species: Mus musculus; experiment: Compound was tested for its effect on number of total spleen cells at 25 microg daily dose in mouse; format: functional; method in brief: as §2
# Mus musculus [17] = species: Mus musculus; experiment: Compound was tested for its effect on number of total spleen cells at 2.5 microg daily dose in mouse; format: functional; method in brief: as §2
# Mus musculus [18] = species: Mus musculus; experiment: Compound was tested for its effect on number of B-cells at 0.25 microg daily dose in mouse; format: functional, B-cell; method in brief: as §2
# Mus musculus [19] = species: Mus musculus; experiment: Compound was tested for its effect on number of peritoneal macrophages at 25 microg daily dose in mouse; format: functional
# Method in brief: (§5)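 Female HAN–NmRi mice got thioglycolate ip and the dose ip (0.5 mL) daily for 3 days. On day 4, peritoneal cells were washed out with ice-cold RPMI 1640. Macrophages were counted with trypan blue in a Neubauer chamber, excluding contaminating cells by morphology, and reported in millions as mean ± SEM.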
# Mus musculus [20] = species: Mus musculus; experiment: Compound was tested for its effect on number of T cells at 2.5 microg daily dose in mouse; format: functional, T-cell; method in brief: as §2
# Mus musculus [21] = species: Mus musculus; experiment: Compound was tested for its effect on number of T cells at 0.25 microg daily dose in mouse; format: functional, T-cell; method in brief: as §2
# Mus musculus [22] = species: Mus musculus; experiment: Compound was tested for its effect on number of peritoneal macrophages at 2.5 microg daily dose in mouse; format: functional; method in brief: as §5
# Mus musculus [23] = species: Mus musculus; experiment: Compound was tested for immunomodulatory effect on macrophage activation without costimulation with PMA measured as UV absorption difference with test sample at 25 microg daily dose and blank/mg of cell protein in mouse; format: functional; method in brief: as §4
# Mus musculus [24] = species: Mus musculus; experiment: Compound was tested for its effect on number of peritoneal macrophages at 0.25 microg daily dose in mouse; format: functional; method in brief: as §5
# Mus musculus [25] = species: Mus musculus; experiment: Compound was tested for its effect on number of B-cells at 25 microg daily dose in mouse; format: functional, B-cell; method in brief: as §2
# Mus musculus [26] = species: Mus musculus; experiment: Compound was tested for immunomodulatory effect on macrophage activation with costimulation with PMA measured as UV absorption difference with test sample at 25 microg daily dose and blank/mg of cell protein in mouse; format: functional; method in brief: as §4
# Mus musculus [27] = species: Mus musculus; experiment: Compound was tested for blast transformation ability of lymphocytes, stimulated in vitro with Concanavalin A expressed as amount of [3H]thymidine incorporated in lymphocyte DNA at 2.5 microg daily dose in mouse; format: functional; method in brief: as §3
# Mus musculus [28] = species: Mus musculus; experiment: Compound was tested for its effect on number of B-cells at 2.5 microg daily dose in mouse; format: functional, B-cell; method in brief: as §2
# Mus musculus [29] = species: Mus musculus; experiment: Compound was tested for immunomodulatory effect on macrophage activation with costimulation with PMA measured as UV absorption difference with test sample at 0.25 microg daily dose and blank/mg of cell protein in mouse; format: functional; method in brief: as §4
# Mus musculus [30] = species: Mus musculus; experiment: Compound was tested for immunomodulatory effect on macrophage activation without costimulation with PMA measured as UV absorption difference with test sample at 2.5 microg daily dose and blank/mg of cell protein in mouse; format: functional; method in brief: as §4
# Mus musculus [31] = experiment: Compound was tested for its ability to enhance nonspecific resistance to expt. fungal infection in mice immunosuppressed with cyclophosphamide and infected with candida albicans at 3x10 mg/kg/day; survival increase = 1/6; format: functional; method in brief: as §1
# Mus musculus [32] = experiment: Compound was tested for its ability to enhance nonspecific resistance to expt. fungal infection in mice immunosuppressed with cyclophosphamide and infected with candida albicans at 3x30 mg/kg/day; survival increase = 1/6; format: functional; method in brief: as §1
# Mus musculus [33] = experiment: Compound was tested for its ability to enhance nonspecific resistance to expt. fungal infection in mice immunosuppressed with cyclophosphamide and infected with candida albicans at 3x 0.1 mg/kg/day; survival increase = 2/6; format: functional; method in brief: as §1
# Mus musculus [34] = experiment: Compound was tested for its ability to enhance nonspecific resistance to expt. fungal infection in mice immunosuppressed with cyclophosphamide and infected with candida albicans at 3x100 mg/kg/day; survival increase = 3/6; format: functional; method in brief: as §1
# Mus musculus [35] = experiment: Compound was tested for its ability to enhance nonspecific resistance to expt. fungal infection in mice immunosuppressed with cyclophosphamide and infected with candida albicans at 3x10 mg/kg/day; survival increase = 3/6; format: functional; method in brief: as §1
# Mus musculus [36] = experiment: Compound was tested for its ability to enhance nonspecific resistance to expt. fungal infection in mice immunosuppressed with cyclophosphamide and infected with candida albicans at 3x1 mg/kg/day; survival increase = 2/6; format: functional; method in brief: as §1
# Mus musculus [37] = experiment: Compound was tested for its ability to enhance nonspecific resistance to expt. fungal infection in mice immunosuppressed with cyclophosphamide and infected with candida albicans at 3x30 mg/kg/day; survival increase = 3/6; format: functional; method in brief: as §1
# Mus musculus [38] = experiment: Compound was tested for its ability to enhance nonspecific resistance to expt. fungal infection in mice immunosuppressed with cyclophosphamide and infected with candida albicans at 3x 0.1 mg/kg/day; survival increase = 3/6; format: functional; method in brief: as §1
# Mus musculus [39] = experiment: Compound was tested for its ability to enhance nonspecific resistance to expt. fungal infection in mice immunosuppressed with cyclophosphamide and infected with candida albicans at 3x1 mg/kg/day; survival increase = 3/6; format: functional; method in brief: as §1
smiles,measurement,setting,value
CC(=O)N[C@@H]1CCCC[C@H]1OCC(=O)N[C@@H](C)C(=O)N[C@H](CCC(=O)O)C(N)=O,Survival increase,Mus musculus [1],0
same,Survival increase,Mus musculus [2],0
same,Survival increase,Mus musculus [3],0
same,Survival increase,Mus musculus [4],1
CC(=O)N[C@H]1CCCC[C@@H]1OCC(=O)N[C@@H](C)C(=O)N[C@H](CCC(=O)O)C(=O)O,Survival increase,Mus musculus [5],2
same,Survival increase,Mus musculus [2],0
same,Survival increase,Mus musculus [4],1
same,Survival increase,Mus musculus [6],2
CC(=O)N[C@H]1CCCC[C@@H]1OCC(=O)N[C@@H](C)C(=O)N[C@H](CCC(=O)O)C(N)=O,Survival increase,Mus musculus [7],1
same,Survival increase,Mus musculus [8],0
same,Survival increase,Mus musculus [3],0
same,Survival increase,Mus musculus [9],0
CC(=O)NC1CCCCC1OCC(=O)N[C@@H](C)C(=O)N[C@H](CCC(=O)O)C(=O)O (stereo partly drawn),Number,Mus musculus [10],5.66 millions
same,Amount of [3H]thymidine,Mus musculus [11],10780 c.p.m.
same,Number,Mus musculus [12],9.72 millions
same,Macrophage activation,Mus musculus [13],237
same,Macrophage activation,Mus musculus [14],1494
same,Amount of [3H]thymidine,Mus musculus [15],25990 c.p.m.
same,Number,Mus musculus [16],9.93 millions
same,Number,Mus musculus [17],8.14 millions
same,Number,Mus musculus [18],18.42 millions
same,Number,Mus musculus [19],0.92 millions
same,Number,Mus musculus [20],12.88 millions
same,Number,Mus musculus [21],11.7 millions
same,Number,Mus musculus [22],2.87 millions
same,Macrophage activation,Mus musculus [23],489
same,Number,Mus musculus [24],2.58 millions
same,Number,Mus musculus [25],20.5 millions
same,Macrophage activation,Mus musculus [26],1709
same,Amount of [3H]thymidine,Mus musculus [27],16830 c.p.m.
same,Number,Mus musculus [28],23.76 millions
same,Macrophage activation,Mus musculus [29],1298
same,Macrophage activation,Mus musculus [30],431
CCCCCC(=O)NC1CCCCC1OCC(=O)N[C@@H](C)C(=O)N[C@H](CCC(=O)O)C(N)=O (stereo partly drawn),Survival increase,Mus musculus [2],0
same,Survival increase,Mus musculus [31],1
same,Survival increase,Mus musculus [9],0
same,Survival increase,Mus musculus [32],1
CC(=O)N[C@@H]1CCCC[C@H]1OCC(=O)N[C@@H](C)C(=O)N[C@H](CCC(=O)O)C(=O)O,Survival increase,Mus musculus [33],2
same,Survival increase,Mus musculus [34],3
same,Survival increase,Mus musculus [35],3
same,Survival increase,Mus musculus [4],1
C[C@H](NC(=O)C1(C)OC2(C)CCCCC2(C)NC1=O)C(=O)N[C@H](CCC(=O)O)C(=O)O (stereo partly drawn),Survival increase,Mus musculus [2],0
same,Survival increase,Mus musculus [3],0
same,Survival increase,Mus musculus [9],0
same,Survival increase,Mus musculus [6],2
CCCCCCCCCCCC(=O)NC1CCCCC1OCC(=O)N[C@@H](C)C(=O)N[C@H](CCC(=O)O)C(N)=O (stereo partly drawn),Survival increase,Mus musculus [2],0
same,Survival increase,Mus musculus [35],3
same,Survival increase,Mus musculus [36],2
same,Survival increase,Mus musculus [37],3
CC(C)(N1CC1C#N)N1CC1C(N)=O (stereo not drawn) [AZIMEXON],Survival increase,Mus musculus [38],3
same,Survival increase,Mus musculus [34],3
same,Survival increase,Mus musculus [35],3
same,Survival increase,Mus musculus [39],3
